Ecoli tolC = growth inhibitors of E. coli BW25113 tolC mutant | OD615 | growth inhibition, % at 10 µM (by protocol) | 2.2% of 65,000 active | AID 573;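 active means growth inhibition at or above a cutoff equal to the mean over every tested compound plus 3 SD, cut at about 60% in these data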;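 further: growth measured after 20 h incubation at 37 °C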
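Assay system: tolC-deleted E. coli BW25113. Medium: kanamycin-containing LB broth (50 µg/mL). Dosing: 10 µM final, single dose. Timing: bacterial growth with compound for 20 h at 37 °C. Detection: A615 absorbance measurement. Read-out basis: growth inhibition in percent.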
PostGolgi ctrl = inhibits growth of the yeast control strain; AID 738; inhibition, % at 10 µM; efflux-deficient yeast background strain, growth absorbance A615, 16 h; 5% of 98,000 active
PostGolgi yeast = growth inhibition of a yeast mutant, post-Golgi transport screen. post-Golgi transport phenotypic cell assay. inhibition, % at 10 µM. 0.9% of 98,000 active;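 further: yeast cells grown in 1536-well plates; yeast grown about 18 h at 30C before absorbance read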
Cav32 inh = inhibitors of human Cav3.2 T-type calcium channel. O95180. Cav3.2-expressing cells, Fluo-4 calcium fluorescence FDSS; active compounds read low. B-score at 10 µM. 4% of 100,000 active. AID 449739;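 active means single-dose well whose peak fluorescence ratio is a statistical outlier from its plate by either plate-standardised score or position-corrected B-score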
Ecoli WT expand = growth inhibitors of E. coli BW25113 wild type; OD600 absorbance; growth inhibition, % at 100 µM; 0.15% of 98,000 active;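 active means growth inhibition above about 50% at one test dose, limit read from the data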;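 further: growth measured after 20 h incubation at 37 °C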
Pyk2 oligo antag = antagonists of human Pyk2 oligomerization; Q14289; Q293 cells, Pyk2 FERM NanoBiT luminescence; active compounds read low; z-score (the deposit names both 25 µM and 10 µM); 0.83% of 99,000 active;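 active means Z-score of -3 or lower, scaled per plate to the spread of control and sample wells; inactive means z-score above -3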;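 further: negative z-score means lost luminescence so less FERM oligomerization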
The depositor's hits bear a star; x = no result shown. Compounds with a hit are over-represented: about 8.7% of the library has one in this group of screens. Unless noted, no stated cut-off is given here; in the data, active means inhibition above about 30%; inactive means the rest.

SMILES	Ecoli tolC	PostGolgi ctrl	PostGolgi yeast	Cav32 inh	Ecoli WT expand	Pyk2 oligo antag
CCCCCn1c(Sc2nc3ccccc3s2)nc2c1c(=O)[nH]c(=O)n2C	24	35*	1	-1.6	-7	-1.2
O=C(Cn1c2c(c(-c3ccccc3)cc1=O)CCCC2)N1CCCCCC1	100*	x	x	-1.3	x	x
Cc1cc(C)nc(SCc2nnc(SCC(=O)Nc3c(C)cccc3C)o2)n1	x	x	x	0.67	x	0.24
CCN(CC)S(=O)(=O)c1cccc(-c2nnc(C(=O)c3ccc(C(F)(F)F)cc3)o2)c1	-8	-2	-12	-0.52	-12	0.2
CCN(CC)S(=O)(=O)c1ccc(OC(C)C)c(NC(=O)c2c3c(nc4ccccc24)CCN(Cc2ccccc2)C3)c1	x	x	x	x	x	-0.33
Cc1ccc(NC(=O)CSc2nnc(-c3ccncc3)n2N)cc1C	-12	6	12	1	-2	0.22
NS(=O)(=O)c1ccc(CCNC2CC(=O)N(CCc3ccccc3)C2=O)cc1 (stereo not drawn)	-8	4	14	0.4	0	0.06
Cc1nn(Cc2ccc(F)cc2)c(C)c1NC(=O)c1noc2c1CCCCC2	29	11	-7	-0.58	2	-0.34
Cn1c(=O)[nH]c(=O)c2[nH]c(N(Cc3ccccc3)Cc3ccccc3)nc21	25	-3	18	-0.89	-4	-3.2*
CCC1CCCCN1c1nc(-c2ccncc2)nc2ccccc12 (stereo not drawn)	-3	75*	9	-2.1	-14	-0.52
Cn1ccnc1C(O)(c1nnc(-c2ccccc2)o1)C(F)(F)F (stereo not drawn)	2	-2	12	-0.16	2	1
Cc1occc1-c1nnc(SCC(=O)c2ccc(F)cc2)n1Cc1ccco1	20	14	-2	-2.3	-6	0.76
O=C(CN1CCC(n2nnc3cc(F)ccc32)CC1)NC1CC1	-12	5	-1	0.42	11	-0.32
Cc1ccc(S(=O)(=O)N2CCCC2C(=O)Nc2nc3c(s2)CCCC3)cc1 (stereo not drawn)	13	16	-4	-4.1	-8	-0.27
CN(C(=O)COc1ccccc1C(=O)NCCc1ccccc1)c1ccccc1	x	x	x	x	x	0.11
COc1ccc(-c2cc(-c3ccccc3O)[nH]n2)cc1	x	11	-5	-0.13	17	-1
COC(=O)c1sccc1-c1ccc(C(=O)Nc2cccc(Cl)c2)o1	x	46*	-2	-1.8	-10	-0.86
O=C(OCc1ccc2c(c1)OCO2)c1cccc(S(=O)(=O)N2CCCCC2)c1	x	38*	-5	-4.4	-15	-1.1
CSC1=C(C#N)C(c2ccccc2C)C(C#N)=C(N)N1 (stereo not drawn)	-17	50*	2	-0.89	4	-1.1
COc1cc([N+](=O)[O-])cc(CN2CCCCC2)c1O	x	19	-2	0.39	2	-1.6
CCC1(C)CC(CCNS(=O)(=O)c2ccc(C)cc2)(c2ccc(C)cc2)CCO1 (stereo not drawn)	x	21	5	-5.3*	-10	-0.89
O=S(=O)(NCCSc1ccc(Cl)cc1)c1ccc(F)cc1	x	19	-1	-7.7*	21	0.06
CCOC(=O)CN(C(=O)Cn1nnc(-c2ccc(C)cc2)n1)C(CC)C(=O)NC1CCCC1 (stereo not drawn)	4	6	-1	-1.8	-3	-0.59
Cc1cccc(N2CCN(C(=O)C(C)C)CC2)c1C	x	85*	91*	0.7	0	-0.05
COc1cc(S(=O)(=O)N2CCN(c3ccc(F)cc3)CC2)ccc1Cl	20	26	1	-0.008	5	-3.3*
SMILES	Ecoli tolC	PostGolgi ctrl	PostGolgi yeast	Cav32 inh	Ecoli WT expand	Pyk2 oligo antag
O=C(COCC(=O)Nc1cccc(C(F)(F)F)c1)Nc1cccc(C(F)(F)F)c1	x	43*	3	0.81	1	-0.65
CCn1c(SCC(=O)Nc2oc(-c3ccccc3)c(-c3ccccc3)c2C#N)nnc1-c1ccco1	42	8	5	-4.7*	-11	-1.9
Clc1ccc2[nH]c3c(NCCN4CCOCC4)ncnc3c2c1	12	30*	15	1.4	14	0.64
O=C(NC1CCCCC1)NC1CC2CCC(C1)N2Cc1nnnn1Cc1ccc2c(c1)OCO2 (stereo not drawn)	x	14	7	x	10	-0.33
CCO[C@@H]1OC(C(=O)N2CCOCC2)=C[C@H](c2coc3ccccc3c2=O)[C@H]1CCCO	x	x	x	-0.027	x	x
CC(C)NC(=O)NC(=O)CSc1nnc(COc2ccccc2Cl)o1	x	3	-5	-2	5	-0.05
Cc1ccc2[nH]c(C(=O)O)c(NC(=O)CN3CCN(c4cccc(C)c4C)CC3)c2c1	96*	2	0	-4.9*	-4	-0.3
O=C(CCCc1c[nH]c2ccccc12)NCc1ccc2c(c1)OCO2	x	-5	0	-10*	10	1.1
Cc1cccc(NS(=O)(=O)c2cccc3nsnc23)c1	x	3	-15	-1	7	-1.2
O=C1CCCCCN1CSc1nc2ccccc2s1	4	46*	-6	-2.1	2	2.1
O=C(Cn1nnc2ccccc21)OCC(=O)c1ccc(Cl)c(Cl)c1	x	x	x	0.15	x	-4*
O=C(NCc1cccs1)c1nc2c(nnn2Cc2ccccc2Cl)c(=O)[nH]1	40	-5	-3	-4.5*	-4	-2.6
C[C@H](NC(=O)c1nc[nH]c1C(=O)NC1CCN(C(=O)OC(C)(C)C)CC1)C(=O)OCc1ccccc1	x	x	x	0.62	x	x
CCOC(=O)n1c(=O)n(Cc2ccccc2)c2ccccc21	x	12	12	-1.6	3	0.53
COc1cc(-c2nc(-c3ccccc3)c(-c3cccs3)[nH]2)cc(OC)c1OC	x	6	-5	-2.5	-6	-3*
O=c1oc2ccccc2n1CCc1ccccc1	-5	19	7	0.0096	6	-1.2
Fc1cccc(-c2cc3nc4c(c(N5CCOCC5)n3n2)CCCC4)c1	100*	70*	16	0.19	-7	-3.2*
NC(=O)C1CCCN(C(=O)NC2CCCCC2)C1 (stereo not drawn)	0	-2	0	-0.51	6	0.68
O=C(NCc1ccc2c(c1)OCO2)C1CC(c2ccccc2O)=NO1 (stereo not drawn)	x	8	-10	-3.2	2	0.31
O=C(CN1CCCC1)N1CCCc2c1c(=O)oc1ccc(OCc3ccccc3)cc21	-7	36*	22	0.79	5	-0.56
O=C1C2ON(c3ccccc3)C(c3ccncc3)C2C(=O)N1c1ccccc1 (stereo not drawn)	21	1	1	0.51	6	-0.63
